Test results: ChEMBL document CHEMBL1153581, “Synthesis, antiviral and anticancer activity of some novel thioureas derived from N-(4-nitro-2-phenoxyphenyl)-methanesulfonamide” (Eur J Med Chem, 2009)
Converted amounts (≈) assume the structure as drawn.

Experiments:
HeLa = assay: Cytotoxicity against human HeLa cells assessed as change in cell morphology; type: functional
In short: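 The minimum cytotoxic concentration (MCC) is the concentration causing a microscopically detectable alteration of cell morphology in the uninfected host cell culture.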

Human alphaherpesvirus 1 [1] = assay: Antiviral activity against HSV1 KOS infected in HEL cells assessed as protection against virus-induced cytopathogenicity; type: functional; details: Human alphaherpesvirus 1, KOS
Human alphaherpesvirus 2 = assay: Antiviral activity against Herpes simplex virus 2 infected in HEL cells assessed as protection against in virus-induced cytopathogenicity; type: functional
[2] = system: Vesicular stomatitis virus; assay: Antiviral activity against sVesicular stomatitis virus infected in HEL cells assessed as protection against virus-induced cytopathogenicity; type: functional
Human alphaherpesvirus 1 [3] = assay: Antiviral activity against acyclovir-resistant thymidine kinase-deficient HSV1 KOS infected in human HEL cells assessed as protection against virus-induced cytopathogenicity; type: functional; details: Human alphaherpesvirus 1, KOS
[4] = system: Vesicular stomatitis virus; assay: Antiviral activity against Vesicular stomatitis virus infected in human HeLa cells assessed as protection against virus-induced cytopathogenicity; type: functional
Coxsackievirus B4 [5] = assay: Antiviral activity against Coxsackievirus B4 infected in human HeLa cells assessed as protection against virus-induced cytopathogenicity; type: functional; details: Enterovirus B
[6] = system: Respiratory syncytial virus; assay: Antiviral activity against RSV infected in human HeLa cells assessed as protection against virus-induced cytopathogenicity; type: functional
Human respirovirus 3 = assay: Antiviral activity against Parainfluenza-3 virus infected in african green monkey Vero cells assessed as protection against virus-induced cytopathogenicity; type: functional
[7] = system: Mammalian orthoreovirus 1; assay: Antiviral activity against Reovirus 1 infected in african green monkey Vero cells assessed as protection against virus-induced cytopathogenicity; type: functional
Sindbis virus = assay: Antiviral activity against Sindbis virus infected in african green monkey Vero cells assessed as protection against virus-induced cytopathogenicity; type: functional
Coxsackievirus B4 [8] = assay: Antiviral activity against Coxsackievirus B4 infected in african green monkey Vero cells assessed as protection against virus-induced cytopathogenicity; type: functional; details: Enterovirus B
Punta Toro virus = assay: Antiviral activity against Punta Toro virus infected in african green monkey Vero cells assessed as protection against virus-induced cytopathogenicity; type: functional
[9] = Cytotoxicity against HEL cells assessed as change in cell morphology; type: cell-based; details: human
In short: (§1)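 HEL cell cultures examined under the microscope. Minimal cytotoxic concentration (MCC) is the concentration that causes a microscopically detectable alteration of cell morphology. Compounds were tested at subtoxic concentrations alongside the antiviral tests.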

[10] = Cytotoxicity against african green monkey Vero cells assessed as change in cell morphology; type: cell-based; details: chlorocebus sabaeus
In short: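 Vero cell cultures were used for the broad-spectrum antiviral screen. The MCC endpoint is the lowest concentration that causes a microscopically detectable alteration of cell morphology. Activity was called when 5 × MIC < MCC.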

Human betaherpesvirus 5 = assay: Antiviral activity against Cytomegalovirus AD169 infected in HEL cells assessed as reduction in virus plaque formation; type: functional, organism-based; details: Human betaherpesvirus 5, AD169, HEL
In short: (§2)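 Plaque reduction in HEL cells against CMV (AD-169, Davis) or VZV (TK⁺ OKA, TK⁻ 07/1), using a virus input of 20 PFU. EC50 is the concentration that reduced plaque formation by 50%.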

Cytomegalovirus = assay: Antiviral activity against Cytomegalovirus Davis infected in HEL cells assessed as reduction in virus plaque formation; type: functional, organism-based; details: Human betaherpesvirus 5, Davis; in short: as §2
Human alphaherpesvirus 3 [11] = assay: Antiviral activity against Varicella Zoster Virus OKA infected in HEL cells assessed as reduction in virus plaque formation; type: functional, organism-based; details: Human alphaherpesvirus 3, OKA; in short: as §2
Human alphaherpesvirus 3 [12] = assay: Antiviral activity against thymidine kinase deficient Varicella Zoster Virus 07/1 infected in HEL cells assessed as reduction in virus plaque formation; type: functional, organism-based; details: Human alphaherpesvirus 3, 07/1, HEL; in short: as §2
[13] = Cytotoxicity against Cytomegalovirus infected HEL cells assessed as change in cell morphology; type: cell-based; details: human; in short: as §1
[14] = Cytotoxicity against Cytomegalovirus infected HEL cells assessed as reduction in cell growth; type: cell-based; details: human
[15] = Cytotoxicity against Varicella Zoster Virus infected human […] cells assessed as change in cell morphology; type: cell-based
[16] = Cytotoxicity against Varicella Zoster Virus infected human […] cells assessed as reduction in cell growth; type: cell-based
[17] = Selectivity index, ratio of MCC for HEL cells to MIC50 for vaccinia virus; type: functional
In short: (§3)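 In HEL cell cultures, SI = MCC/MIC. MCC is the concentration giving microscopically detectable alteration of HEL cell morphology, and MIC is the minimal concentration effective against vaccinia or VSV cytopathicity.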

[18] = Selectivity index, ratio of MCC for HEL cells to MIC50 for vesicular stomatitis virus; type: functional; in short: as §3
[19] = system: Human immunodeficiency virus 2; assay: Antiviral activity against HIV-2 ROD infected human MT4 cells assessed as protection against virus-induced cytopathogenicity; type: functional, organism-based; details: Human immunodeficiency virus 2, ISOLATE ROD
In short: (§4)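 HIV-1 (IIIB) or HIV-2 (ROD) infection of MT-4 cells, scored as protection against virus-induced cytopathicity. IC50 was derived from protection.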

[20] = system: Human immunodeficiency virus 1; assay: Antiviral activity against HIV-1 3B infected human MT4 cells assessed as protection against virus-induced cytopathogenicity; type: functional, organism-based; details: Human immunodeficiency virus 1, 3B; in short: as §4
[21] = Cytotoxicity against HIV-1 3B infected human MT4 cells; type: cell-based; details: HIV-1 3B-infected MT4 cells

| SMILES | MCC (HeLa) | MIC50 (Human alphaherpesvirus 1 [1]) | MIC50 (Human alphaherpesvirus 2) | MIC50 [2] | MIC50 (Human alphaherpesvirus 1 [3]) | MIC50 [4] | MIC50 (Coxsackievirus B4 [5]) | MIC50 [6] | MIC50 (Human respirovirus 3) | MIC50 [7] | MIC50 (Sindbis virus) | MIC50 (Coxsackievirus B4 [8]) | MIC50 (Punta Toro virus) | MCC [9] | MCC [10] | EC50 (Human betaherpesvirus 5) | EC50 (Cytomegalovirus) | EC50 (Human alphaherpesvirus 3 [11]) | EC50 (Human alphaherpesvirus 3 [12]) | CC50 [13] | also measured |
| --- | --- | --- | --- | --- | --- | --- | --- | --- | --- | --- | --- | --- | --- | --- | --- | --- | --- | --- | --- | --- | --- |
| CS(=O)(=O)Nc1ccc(NC(=S)Nc2ccc([N+](=O)[O-])cc2)cc1Oc1ccccc1 | 40 µg/mL | > 8 µg/mL | > 8 µg/mL | 8 µg/mL (≈ 17.4 µM) | 8 µg/mL (≈ 17.4 µM) | > 8 µg/mL | > 8 µg/mL | > 8 µg/mL | > 8 µg/mL | > 8 µg/mL | > 8 µg/mL | > 8 µg/mL | > 8 µg/mL | 40 µg/mL | 40 µg/mL | 54.7 µg/mL (≈ 119 µM) | 54.7 µg/mL (≈ 119 µM) | > 20 µg/mL | > 20 µg/mL | > 100 µg/mL | CC50 [14]: > 100 µg/mL; CC50 [15]: 100 µg/mL (≈ 218 µM); CC50 [16]: > 100 µg/mL; Selectivity Index [17]: 5; Selectivity Index [18]: 5; IC50 [19]: > 15.2 µg/mL; IC50 [20]: > 15.2 µg/mL; CC50 [21]: 15.2 µg/mL (≈ 33.1 µM) |
| Nc1ncnc2c1ncn2C[C@H](O)CO [(S)-DHPA] | > 250 µg/mL |  |  |  |  | 150 µg/mL (≈ 717 µM) | 150 µg/mL (≈ 717 µM) | > 250 µg/mL | 50 µg/mL (≈ 239 µM) | 250 µg/mL (≈ 1190 µM) | > 250 µg/mL | > 250 µg/mL | > 250 µg/mL |  | > 250 µg/mL |  |  |  |  |  |  |
| Nc1nc2c(ncn2COCCO)c(=O)[nH]1 [ACYCLOVIR] |  |  | 0.4 µg/mL (≈ 1.78 µM) | > 250 µg/mL | 50 µg/mL (≈ 222 µM) |  |  |  |  |  |  |  |  | > 250 µg/mL |  |  |  |  |  |  |  |
| O=c1[nH]c(=O)n([C@H]2C[C@H](O)[C@@H](CO)O2)cc1/C=C/Br [BRIVUDINE] | > 250 µg/mL |  | 10 µg/mL (≈ 30 µM) | > 250 µg/mL | > 250 µg/mL | > 250 µg/mL | > 250 µg/mL | > 250 µg/mL | > 250 µg/mL | > 250 µg/mL | > 250 µg/mL | > 250 µg/mL | > 250 µg/mL | > 250 µg/mL | > 250 µg/mL |  |  |  |  |  |  |
| Nc1ccn(C[C@@H](CO)OCP(=O)(O)O)c(=O)n1.O.O [CIDOFOVIR] |  |  |  |  |  |  |  |  |  |  |  |  |  |  |  | 0.24 µg/mL | 0.37 µg/mL | 0.0095 µg/mL | 12.6 µg/mL | 400 µg/mL | CC50 [14]: 57 µg/mL; CC50 [15]: > 50 µg/mL; CC50 [16]: 244 µg/mL |
| Nc1nc2c(ncn2COC(CO)CO)c(=O)[nH]1 [GANCICLOVIR] |  | 0.032 µg/mL (≈ 0.125 µM) | 0.0064 µg/mL (≈ 0.0251 µM) | > 100 µg/mL | 2.4 µg/mL (≈ 9.4 µM) |  |  |  |  |  |  |  |  | > 100 µg/mL |  | 1.4 µg/mL (≈ 5.49 µM) | 1.7 µg/mL (≈ 6.66 µM) | 1 µg/mL (≈ 3.92 µM) | 15 µg/mL (≈ 58.8 µM) | 400 µg/mL (≈ 1570 µM) | CC50 [14]: 80 µg/mL (≈ 313 µM); CC50 [15]: > 50 µg/mL; CC50 [16]: 190 µg/mL (≈ 744 µM) |
| NC(=O)c1ncn([C@@H]2O[C@H](CO)[C@@H](O)[C@H]2O)n1 [RIBAVIRIN] | > 250 µg/mL | 250 µg/mL (≈ 1020 µM) | 250 µg/mL (≈ 1020 µM) | 150 µg/mL (≈ 614 µM) | > 250 µg/mL | 30 µg/mL (≈ 123 µM) | 150 µg/mL (≈ 614 µM) | 50 µg/mL (≈ 205 µM) | 150 µg/mL (≈ 614 µM) | 150 µg/mL (≈ 614 µM) | > 250 µg/mL | > 250 µg/mL | 250 µg/mL (≈ 1020 µM) | > 250 µg/mL | > 250 µg/mL |  |  |  |  |  |  |
